Laboratory results published in ChEMBL document CHEMBL3414559, “Novel C-4 heteroaryl 13-cis-retinamide Mnk/AR degrading agents inhibit cell proliferation and migration and induce apoptosis in human breast and prostate cancer cells and suppress growth of MDA-MB-231 human breast and CWR22Rv1 human prostate tumor xenografts in mice” (J Med Chem, 2015).

How the values were obtained:
LNCaP = experiment: Growth inhibition of human LNCAP cells by MTT assay; type: functional
Summary of the method: (§1)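 Cells grown in RPMI 1640 with 10% FBS, plated at 2500 cells/well, treated across a dose range; growth read by MTT. GI50 taken from dose–response curves by nonlinear regression, at least three independent experiments.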

[1] = Growth inhibition of human CWR22Rv1 cells by MTT assay; type: functional, CWR22R; details: 22Rv1; summary of the method: as §1
[2] = Growth inhibition of human PC3 cells by MTT assay; type: functional; details: PC-3; summary of the method: as §1
MCF7 = experiment: Growth inhibition of human MCF7 cells by MTT assay; type: functional; summary of the method: as §1
MDA-MB-231 = experiment: Growth inhibition of human MDA-MB-231 cells by MTT assay; type: functional; summary of the method: as §1
MDA-MB-468 = experiment: Growth inhibition of human MDA-MB-468 cells by MTT assay; type: functional; summary of the method: as §1
[3] = Growth inhibition of human SKBR3 cells by MTT assay; type: functional; details: SK-BR-3; summary of the method: as §1

SMILES	GI50 (LNCaP)	GI50 [1]	GI50 [2]	GI50 (MCF7)	GI50 (MDA-MB-231)	GI50 (MDA-MB-468)	GI50 [3]
CC(O)(CS(=O)(=O)c1ccc(F)cc1)C(=O)Nc1ccc(C#N)c(C(F)(F)F)c1 (stereo not given) [BICALUTAMIDE]	2.61 µM	3.81 µM	9.15 µM	–	–	–	–
CC1=C(/C=C/C(C)=C/C=C/C(C)=C\C(=O)Nc2ccc(F)cc2)C(C)(C)CCC1n1ccnc1 (stereo not given)	3.89 µM	8.12 µM	30.2 µM	0.4 µM	4.95 µM	4.57 µM	25.1 µM
CC1=C(/C=C/C(C)=C/C=C/C(C)=C\C(=O)Nc2ccccc2O)C(C)(C)CCC1n1ccnc1 (stereo not given)	3.23 µM	2.23 µM	15.5 µM	1.09 µM	4.67 µM	3.03 µM	3.89 µM
CC1=C(/C=C/C(C)=C/C=C/C(C)=C/C(=O)O)C(C)(C)CCC1 [TRETINOIN]	–	–	–	–	14.1 µM	14.1 µM	22.9 µM
